# From ChEMBL document CHEMBL3228032, “Aryloxyalkyloxy- and aralkyloxy-4-hydroxy-3-nitrocoumarins which inhibit histamine release in the rat and also antagonize the effects of a slow reacting substance of anaphylaxis” (J Med Chem, 1979)
# System: Rattus norvegicus
# Assay: Antiallergic activity against ip dosed passive peritoneal anaphylaxis rat model assessed as inhibition of histamine release in peritoneal fluid administered 30s prior to ovalbumin challenge measured per rat after 5 mins
# Assay type: functional
# Conditions: not given
# Method in brief: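 Rat anti-ovalbumin antiserum raised with Bordetella pertussis vaccine adjuvant; rats given 2 mL of 1:5 antiserum ip. 2 h later, Pontamine Sky Blue iv, then compound in 1 mL saline ip (saline controls), groups of 5–7, randomized. Challenge 30 s later ip with 5 mL Tyrode containing heparin 50 μg/mL and ovalbumin 0.4 mg/mL. Peritoneal fluid collected at 5 min for histamine. Dose reducing histamine to 50% of controls from log dose-response line, 95% confidence limits.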
row,Structure (SMILES),ED50
1,O=c1oc2cc(OCCCOc3ccccc3)ccc2c(O)c1[N+](=O)[O-],2.1 nM
2,CCCc1c(OCCCOc2ccc3c(O)c([N+](=O)[O-])c(=O)oc3c2)ccc(C(C)=O)c1O,4.8 nM
3,CCCc1ccccc1OCC(O)COc1ccc2c(O)c([N+](=O)[O-])c(=O)oc2c1 (stereo unspecified),1.1 nM
4,CCCc1cc(F)ccc1OCC(O)COc1ccc2c(O)c([N+](=O)[O-])c(=O)oc2c1 (stereo unspecified),1.7 nM
5,CCCc1c(OCC(O)COc2ccc3c(O)c([N+](=O)[O-])c(=O)oc3c2)ccc(C(C)=O)c1O (stereo unspecified),6.5 ×10⁻¹⁰ M
6,CCCc1c(OCC(O)COc2ccc3c(O)c([N+](=O)[O-])c(=O)oc3c2C)ccc(C(C)=O)c1O (stereo unspecified),2.4 nM
7,CCCc1c(OCC(O)COc2ccc3c(O)c([N+](=O)[O-])c(=O)oc3c2CCC)ccc(C(C)=O)c1O (stereo unspecified),6.2 ×10⁻¹⁰ M
8,O=C([O-])c1cc(=O)c2c(OCC(O)COc3cccc4oc(C(=O)[O-])cc(=O)c34)cccc2o1.[Na+].[Na+] [CROMOLYN SODIUM],5.2 nM
9,CCCc1c(OCC(O)COc2ccc3c(=O)cc(C(=O)O)oc3c2CCC)ccc(C(C)=O)c1O (stereo unspecified) [FPL-55712],3.2 ×10⁻⁸ M

# System: Ileum
# Assay: Antagonism of slow reacting substance of anaphylaxis-induced effect in guinea pig ileum
# Assay type: functional, tissue-based
# Conditions: Cavia porcellus
# Method in brief: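 SRS-A standard: heated supernatant of pooled rat peritoneal fluid taken 5 min after antigen challenge in passive peritoneal anaphylaxis. Assayed on isolated terminal guinea pig ileum in 4 mL Tyrode's with atropine 5 × 10⁻⁷ M and mepyramine maleate 10⁻⁶ M. Antagonist in water added 30 s before a submaximal SRS-A dose. At least three concentrations, more than one ileum. Bath concentration for 50% inhibition taken from log concentration-inhibition curve, by eye or best-fit line with 95% confidence limits.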
row,Structure (SMILES),IC50 [nM]
1,O=C(O)c1ccc(OCCCOc2ccc3c(O)c([N+](=O)[O-])c(=O)oc3c2)cc1,> 20000
2,O=c1oc2cccc(OCCCOc3ccccc3)c2c(O)c1[N+](=O)[O-],18000
3,O=c1oc2cccc(OCCCCOc3ccccc3)c2c(O)c1[N+](=O)[O-],> 10000
4,O=c1oc2ccc(OCCOc3ccccc3)cc2c(O)c1[N+](=O)[O-],17000
5,O=c1oc2ccc(OCCCOc3ccccc3)cc2c(O)c1[N+](=O)[O-],2300
6,O=c1oc2ccc(OCCCCCOc3ccccc3)cc2c(O)c1[N+](=O)[O-],2000
7,O=c1oc2ccc(OCCCCCCOc3ccccc3)cc2c(O)c1[N+](=O)[O-],780
8,O=c1oc2cc(OCCOc3ccccc3)ccc2c(O)c1[N+](=O)[O-],> 10000
9,O=c1oc2cc(OCCCOc3ccccc3)ccc2c(O)c1[N+](=O)[O-],1600
10,O=c1oc2cc(OCCCCOc3ccccc3)ccc2c(O)c1[N+](=O)[O-],3600
11,O=c1oc2cc(OCCCCCOc3ccccc3)ccc2c(O)c1[N+](=O)[O-],8400
12,O=c1oc2cc(OCCCCCCOc3ccccc3)ccc2c(O)c1[N+](=O)[O-],> 20000
13,O=c1oc2c(OCCCOc3ccccc3)cccc2c(O)c1[N+](=O)[O-],> 20000
14,O=c1oc2cccc(OCCCc3ccccc3)c2c(O)c1[N+](=O)[O-],> 20000
15,O=c1oc2ccc(OCc3ccccc3)cc2c(O)c1[N+](=O)[O-],22000
16,O=c1oc2ccc(OCCc3ccccc3)cc2c(O)c1[N+](=O)[O-],18000
17,O=c1oc2ccc(OCCCc3ccccc3)cc2c(O)c1[N+](=O)[O-],5500
18,O=c1oc2cc(OCc3ccccc3)ccc2c(O)c1[N+](=O)[O-],1500
19,O=c1oc2cc(OCCc3ccccc3)ccc2c(O)c1[N+](=O)[O-],4400

row,Structure (SMILES),IC50 [nM]
1,O=c1oc2cc(OCCCc3ccccc3)ccc2c(O)c1[N+](=O)[O-],7800
2,O=c1oc2cc(OCCCCc3ccccc3)ccc2c(O)c1[N+](=O)[O-],4500
3,O=c1oc2cc(OCCCCc3ccc(Cl)cc3)ccc2c(O)c1[N+](=O)[O-],3800
4,Cc1ccc(CCCCOc2ccc3c(O)c([N+](=O)[O-])c(=O)oc3c2)cc1,2500
5,Cc1cc(OCCCOc2ccccc2)cc2oc(=O)c([N+](=O)[O-])c(O)c12,5200
6,CCc1cc2c(O)c([N+](=O)[O-])c(=O)oc2cc1OCCCOc1ccccc1,> 10000
7,CCCc1c(OCCCOc2ccccc2)ccc2c(O)c([N+](=O)[O-])c(=O)oc12,540
8,O=c1oc2cc(OCCCOc3ccc(F)cc3)ccc2c(O)c1[N+](=O)[O-],1000
9,O=c1oc2cc(OCCCOc3ccc(Cl)cc3)ccc2c(O)c1[N+](=O)[O-],4000
10,COc1ccc(OCCCOc2ccc3c(O)c([N+](=O)[O-])c(=O)oc3c2)cc1,> 4000
11,CC(=O)c1ccc(OCCCOc2ccc3c(O)c([N+](=O)[O-])c(=O)oc3c2)cc1,6100
12,COC(=O)c1ccc(OCCCOc2ccc3c(O)c([N+](=O)[O-])c(=O)oc3c2)cc1,> 10000
13,N#Cc1ccc(OCCCOc2ccc3c(O)c([N+](=O)[O-])c(=O)oc3c2)cc1,> 10000
14,O=c1oc2cc(OCCCOc3ccc(-c4ccccc4)cc3)ccc2c(O)c1[N+](=O)[O-],> 20000
15,Cc1ccc(OCCCOc2ccc3c(O)c([N+](=O)[O-])c(=O)oc3c2)cc1,4500
16,Cc1cccc(OCCCOc2ccc3c(O)c([N+](=O)[O-])c(=O)oc3c2)c1,4400
17,Cc1ccccc1OCCCOc1ccc2c(O)c([N+](=O)[O-])c(=O)oc2c1,590
18,O=c1oc2cc(OCCCOc3ccc4c(c3)CCCC4)ccc2c(O)c1[N+](=O)[O-],> 2000
19,CC(=O)c1ccc(OCCCOc2ccc3c(O)c([N+](=O)[O-])c(=O)oc3c2)cc1O,2800

row,Structure (SMILES),IC50 [nM]
1,Cc1ccc(OCCCOc2ccc3c(O)c([N+](=O)[O-])c(=O)oc3c2)c([N+](=O)[O-])c1,> 10000
2,CCCc1c(OCCCOc2ccc3c(O)c([N+](=O)[O-])c(=O)oc3c2)ccc(C(C)=O)c1O,100
3,O=c1oc2cc(OCC(O)COc3ccccc3)ccc2c(O)c1[N+](=O)[O-] (stereo unspecified),12000
4,O=C(O)c1ccc(OCC(O)COc2ccc3c(O)c([N+](=O)[O-])c(=O)oc3c2)cc1 (stereo unspecified),> 10000
5,CCc1ccccc1OCC(O)COc1ccc2c(O)c([N+](=O)[O-])c(=O)oc2c1 (stereo unspecified),2700
6,CCCc1ccccc1OCC(O)COc1ccc2c(O)c([N+](=O)[O-])c(=O)oc2c1 (stereo unspecified),110
7,CCCc1cc(F)ccc1OCC(O)COc1ccc2c(O)c([N+](=O)[O-])c(=O)oc2c1 (stereo unspecified),140
8,CC(C)c1ccccc1OCC(O)COc1ccc2c(O)c([N+](=O)[O-])c(=O)oc2c1 (stereo unspecified),160
9,CCCc1cc(C(C)=O)ccc1OCC(O)COc1ccc2c(O)c([N+](=O)[O-])c(=O)oc2c1 (stereo unspecified),700
10,CC(=O)c1ccc(OCC(O)COc2ccc3c(O)c([N+](=O)[O-])c(=O)oc3c2)cc1O (stereo unspecified),> 20000
11,CC(=O)c1ccc(OCC(O)COc2ccc3c(O)c([N+](=O)[O-])c(=O)oc3c2)c(C)c1O (stereo unspecified),500
12,CCCc1c(OCC(O)COc2ccc3c(O)c([N+](=O)[O-])c(=O)oc3c2)ccc(C(C)=O)c1O (stereo unspecified),80
13,CCCc1c(OCC(O)COc2ccc3c(O)c([N+](=O)[O-])c(=O)oc3c2)ccc(C(=O)CC)c1O (stereo unspecified),150
14,CCc1cc(C(C)=O)c(O)cc1OCC(O)COc1ccc2c(O)c([N+](=O)[O-])c(=O)oc2c1 (stereo unspecified),3500
15,CCCc1c(OCC(O)COc2ccc3c(O)c([N+](=O)[O-])c(=O)oc3c2C)ccc(C(C)=O)c1O (stereo unspecified),25
16,CCCc1c(O)c(C(C)=O)cc([N+](=O)[O-])c1OCC(O)COc1ccc2c(O)c([N+](=O)[O-])c(=O)oc2c1C (stereo unspecified),1600
17,CCCc1c(OCC(O)COc2ccc3c(O)c([N+](=O)[O-])c(=O)oc3c2CC)ccc(C(C)=O)c1O (stereo unspecified),50
18,CCCc1c(OCC(O)COc2ccc3c(O)c([N+](=O)[O-])c(=O)oc3c2CCC)ccc(C(C)=O)c1O (stereo unspecified),200
19,CCCc1c(OCC(O)COc2ccc3c(=O)cc(C(=O)O)oc3c2CCC)ccc(C(C)=O)c1O (stereo unspecified) [FPL-55712],170
